Test results reported in ChEMBL document CHEMBL3244422, “Synthesis and biological activity of beta-melanotropins and analogues” (1977).
Where a SMILES comes first, the peptide text is derived from it. The star is where a group is joined. For = O=C*

Key:
[1] = Lipolytic activity in isolated rabbit fat cells assessed as glycerol production per gram of cells at 66 ng measured every hour; format: functional, Oryctolagus cuniculus
[2] = Lipolytic activity in isolated rabbit fat cells assessed as glycerol production per gram of cells at 22 ng measured every hour; format: functional, Oryctolagus cuniculus
[3] = test system: Zone of skin; test: Melanotropic activity in frog skin assessed as skin darkening at 2.3 ng relative to control; format: functional, Anura
Summary of the method: (§1)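 Skin-darkening activity of the synthetic peptides measured in vitro on isolated frog skin.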

[4] = test system: Zone of skin; test: Melanotropic activity in frog skin assessed as skin darkening at 6.9 ng relative to control; format: functional, Anura; summary of the method: as §1
[5] = test system: Zone of skin; test: Melanotropic activity in frog skin assessed as skin darkening at 7.8 ng relative to control; format: functional, Anura; summary of the method: as §1
[6] = Lipolytic activity in isolated rabbit fat cells assessed as glycerol production per gram of cells at 22 ng measured every hour relative to beta-b-MSH; format: functional, Oryctolagus cuniculus
[7] = test system: Zone of skin; test: Melanotropic activity in frog skin assessed as skin darkening at 2.6 ng relative to beta-b-MSH; format: functional, Anura; summary of the method: as §1
[8] = test system: Zone of skin; test: Melanotropic activity in frog skin assessed as skin darkening at 2.6 ng relative to control; format: functional, Anura; summary of the method: as §1
[9] = test system: Zone of skin; test: Melanotropic activity in frog skin assessed as skin darkening at 6 ng relative to beta-c1-MSH; format: functional, Anura; summary of the method: as §1
[10] = Lipolytic activity in isolated rabbit fat cells assessed as glycerol production per gram of cells at 37 ng measured every hour; format: functional, Oryctolagus cuniculus
[11] = Lipolytic activity in isolated rabbit fat cells assessed as glycerol production per gram of cells at 37 ng measured every hour relative to beta-c1-MSH; format: functional, Oryctolagus cuniculus
[12] = test system: Zone of skin; test: Melanotropic activity in frog skin assessed as skin darkening at 18 ng relative to control; format: functional, Anura; summary of the method: as §1
[13] = Lipolytic activity in isolated rabbit fat cells assessed as glycerol production per gram of cells at 111 ng measured every hour; format: functional, Oryctolagus cuniculus
[14] = test system: Zone of skin; test: Melanotropic activity in frog skin assessed as skin darkening at 6 ng relative to control; format: functional, Anura; summary of the method: as §1
[15] = test system: Zone of skin; test: Melanotropic activity in frog skin assessed as skin darkening at 8.1 ng relative to control; format: functional, Anura; summary of the method: as §1
[16] = test system: Zone of skin; test: Melanotropic activity in frog skin assessed as skin darkening at 2.7 ng relative to beta-b-MSH; format: functional, Anura; summary of the method: as §1
[17] = test system: Zone of skin; test: Melanotropic activity in frog skin assessed as skin darkening at 2.7 ng relative to control; format: functional, Anura; summary of the method: as §1
[18] = Lipolytic activity in isolated rabbit fat cells assessed as glycerol production per gram of cells at 1100 ng measured every hour relative to beta-c1-MSH; format: functional, Oryctolagus cuniculus
[19] = Lipolytic activity in isolated rabbit fat cells assessed as glycerol production per gram of cells at 3300 ng measured every hour; format: functional, Oryctolagus cuniculus
[20] = Lipolytic activity in isolated rabbit fat cells assessed as glycerol production per gram of cells at 1100 ng measured every hour; format: functional, Oryctolagus cuniculus
[21] = test system: Zone of skin; test: Melanotropic activity in frog skin assessed as skin darkening at 3 ng relative to control; format: functional, Anura; summary of the method: as §1
[22] = test system: Zone of skin; test: Melanotropic activity in frog skin assessed as skin darkening at 9 ng relative to control; format: functional, Anura; summary of the method: as §1

Row | Compound | Activity [1] | Activity [2] | Activity [9] | Activity [10] | Activity [11] | Activity [12] | Activity [13] | Activity [14] | further results
1 | CSCC[C@H](NC(=O)[C@H](CCCCN)NC(=O)[C@H](Cc1ccc(O)cc1)NC(=O)[C@@H]1CCCN1C(=O)CNC(=O)[C@H](CO)NC(=O)[C@@H](N)CC(=O)O)C(=O)N[C@@H](CCC(=O)O)C(=O)N[C@@H](Cc1cnc[nH]1)C(=O)N[C@@H](Cc1ccccc1)C(=O)N[C@@H](CCCNC(=N)N)C(=O)N[C@@H](Cc1c[nH]c2ccccc12)C(=O)NCC(=O)N[C@@H](CO)C(=O)N1CCC[C@H]1C(=O)N1CCC[C@H]1C(=O)N[C@@H](CCCCN)C(=O)N[C@@H](CC(=O)O)C(=O)O (stereo in doubt; form 2) | 3.76 µmol | 1.38 µmol |  |  |  |  |  |  | Activity [3]: 29.1%; Activity [4]: 44.6%
2 | H-DEGPYKMEHFRWGSPPKD-OH | 3.49 µmol | 1.62 µmol |  |  |  |  |  |  | Activity [5]: 69.8%; Activity [6]: 102.4%; Activity [7]: 355.6%; Activity [8]: 49.6%
3 | CSCC[C@H](NC(=O)[C@H](CCCCN)NC(=O)[C@H](Cc1ccc(O)cc1)NC(=O)[C@@H]1CCCN1C(=O)CNC(=O)CNC(=O)[C@@H](N)CC(=O)O)C(=O)N[C@@H](CCC(N)=O)C(=O)N[C@@H](Cc1cnc[nH]1)C(=O)N[C@@H](Cc1ccccc1)C(=O)N[C@@H](CCCNC(=N)N)C(=O)N[C@@H](Cc1cn(C=O)c2ccccc12)C(=O)NCC(=O)N[C@@H](CO)C(=O)N1CCC[C@H]1C(=O)N1CCC[C@H]1C(=O)N[C@@H](CCCCN)C(=O)N[C@@H](CC(=O)O)C(=O)O (H-DGGPYKMQHFRW(For)GSPPKD-OH) |  |  | 39.7% | 1.09 µmol | 10.2% | 52.4% | 2.05 µmol | 32.8% | 
4 | H-DGGPYKMRHFRWGSPPKD-OH |  |  | 10.5% | 1.73 µmol | 34.2% | 24.6% | 3.12 µmol | 17.1% | 
5 | CSCC[C@H](NC(=O)[C@H](CCCCN)NC(=O)[C@H](Cc1ccc(O)cc1)NC(=O)[C@@H]1CCCN1C(=O)CNC(=O)[C@H](CO)NC(=O)[C@@H](N)CC(=O)O)C(=O)N[C@@H](CCC(=O)O)C(=O)N[C@@H](Cc1cnc[nH]1)C(=O)N[C@@H](Cc1ccccc1)C(=O)N[C@@H](CCCNC(=N)N)C(=O)N[C@@H](Cc1c[nH]c2ccccc12)C(=O)NCC(=O)N[C@@H](CO)C(=O)N1CCC[C@H]1C(=O)N1CCC[C@H]1C(=O)N[C@@H](CCCCN)C(=O)N[C@@H](CC(=O)O)C(=O)O (stereo in doubt; form 1) | 3.61 µmol | 1.18 µmol |  | 1.78 µmol | 40.2% |  | 2.96 µmol |  | Activity [6]: 95.5%; Activity [15]: 49.6%; Activity [16]: 120.2%; Activity [17]: 30.1%
6 | H-DGGPYKMQHGRWGSPPKD-OH |  |  | 0.8% |  |  | 7.8% |  | 5.5% | Activity [18]: 0.001%; Activity [19]: 0.37 µmol; Activity [20]: 0.19 µmol
7 | H-DGGPYKMQHFRFGSPPKD-OH |  |  | 28% |  |  | 38.2% |  | 26.2% | Activity [18]: 0.006%; Activity [19]: 1.63 µmol; Activity [20]: 1.29 µmol
8 | H-DGGPYKMQHFRWGSPPKD-OH |  |  |  | 2.94 µmol |  | 71% | 3.6 µmol | 62% | Activity [21]: 32.7%; Activity [22]: 63.5%
